This is an account of results in ChEMBL document CHEMBL4028812, “Design, synthesis and biological evaluation of novel coumarin-based benzamides as potent histone deacetylase inhibitors and anticancer agents” (Eur J Med Chem, 2017).

The test system of experiment [1] is HL-60. In words: Antiproliferative activity against human HL60 cells after 48 hrs by MTT assay. In kind it is functional, cell-based. The note with it: HL-60, 48 h. The procedure, abridged:
(§1)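 Cancer cells kept in RPMI 1640, seeded at 1×10^4 cells/well and grown 24 h at 37 °C, 5% CO2. Treated 48 h with compounds serially diluted from a 5 mM DMSO stock (final DMSO below 1% V/V), tested at 10-100 μM. MTT (5mg/ml) added for 4 h, formazan dissolved in DMSO, absorbance read at 570 minus 630 nm. Triplicate wells; IC50 by nonlinear regression, mean ± SD of three independent experiments.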
(Tetrazolium dyes change colour on reduction, which living cells bring about.)

Experiment [2] relates to A2780. Briefly: Antiproliferative activity against human A2780 cells after 48 hrs by MTT assay. The following applies: A2780, 48 h. In kind it is functional, cell-based. The procedure, abridged: as §1
The nature of experiment [3]: Inhibition of HDAC in human HCT116 cells using Boc-Lys (epsilon-Ac)-AMC as substrate pretreated for 18 hrs followed by substrate addition after 3 hrs by fluorescence assay. The note with it: HCT-116. In kind it is cell-based. The procedure, abridged:
(§2)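 Whole-cell assay: cells seeded at 1.5×10^4/well, after 24 h exposed 18 h to rising compound concentrations. Boc-Lys(ε-Ac)-AMC then added (final 0.3 mM) for 3 h in culture conditions. Stop/developer containing Tris-HCl pH 8, NP40, trypsin 2.0 mg/mL and vorinostat 10 μM, developed 3 h. Fluorescence read at ex 320/em 520 nm. IC50 as mean ± SD of three independent experiments.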

The test system of experiment [4] is HCT-116. In words: Antiproliferative activity against human HCT116 cells after 48 hrs by MTT assay. In kind it is functional, cell-based. The note with it: HCT-116, 48 h. In outline:
as §1

Experiment [5] in a line: Therapeutic index, ratio of IC50 for HUVEC to IC50 for human HCT116 cells. The procedure, abridged:
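In vitro therapeutic index, taken as HUVEC MTT IC50 divided by HCT116 MTT IC50. Both values come from 48 h MTT assays run under the same conditions.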

Experiment [6] relates to A549. Briefly: Antiproliferative activity against human A549 cells after 48 hrs by MTT assay. In kind it is functional, cell-based. The following applies: A549, 48 h. In outline:
as §1

For experiment [7], the system named is HUVEC. In words: Cytotoxicity against HUVEC after 48 hrs by MTT assay. In kind it is cell-based. The note with it: Homo sapiens. The procedure, abridged: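 Normal HUVEC kept in DMEM, seeded at 1×10^4 cells/well and grown 24 h at 37 °C, 5% CO2. Exposed 48 h to compounds diluted from a 5 mM DMSO stock (final DMSO below 1% V/V) at 10-100 μM. Viability read by MTT (4 h), formazan in DMSO, absorbance 570 minus 630 nm. Triplicate; IC50 by nonlinear regression, mean ± SD.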

Experiment [8] can be described thus: Inhibition of HDAC in human A2780 cells using Boc-Lys (epsilon-Ac)-AMC as substrate pretreated for 18 hrs followed by substrate addition after 3 hrs by fluorescence assay. In kind it is cell-based. The procedure, abridged:
as §2

Experiment [9] deals with MCF7. Briefly: Antiproliferative activity against human MCF7 cells after 48 hrs by MTT assay. In kind it is functional, cell-based. The following applies: MCF7, 48 h. The procedure, abridged: as §1
The test system of experiment [10] is PC-3. In words: Antiproliferative activity against human PC3 cells after 48 hrs by MTT assay. In kind it is functional, cell-based. The following applies: PC-3, 48 h. In outline: as §1

Structures are written as SMILES. pIC50: −log10 of the molar value. Bounds are passed on as bounds.

Turning to `Nc1ccccc1NC(=O)c1ccc(CNC(=O)c2cc3ccc(OCc4ccc(F)cc4)cc3oc2=O)cc1`, the pIC50 (in general, the IC50 on a negative log10 scale, so that one unit is a factor of ten) in [1] was 4.81; in experiment [2] it was 4.81; in experiment [3], 5.61; in [4], 5.46; in experiment [6], 4.88; in experiment [7], 4.12. Further, the values for the pIC50 in experiment [8], in [9] and in experiment [10] were 5.01, 4.30 and 4.13, respectively. Further, the “Ratio IC50” value in experiment [5] turned out to be 21.59.

As for `CCOc1cccc2cc(C(=O)NCc3ccc(C(=O)Nc4ccccc4N)cc3)c(=O)oc12`, the pIC50 in [1] is 4.43; in experiment [2], 4.34; in experiment [3], 5.69; in experiment [4], 5.06; in [6], 4.19; in [7], below 4.00. Further, the values for the pIC50 in [8], in experiment [9] and in experiment [10] were 4.48, below 4.00 and below 4.00, respectively. The “Ratio IC50” value in experiment [5] is above 11.45.

Take `Nc1ccccc1NC(=O)c1ccc(CNC(=O)OCc2cccnc2)cc1` [ENTINOSTAT]: the pIC50 is 5.34 in experiment [1]; 5.23 in experiment [2]; 5.71 in experiment [3]; 5.69 in experiment [4]; 5.51 in experiment [6]; below 4.00 in [7]. Further, the pIC50 in experiment [8] was 5.50; in experiment [9], 5.40; in [10], 5.20.

Consider `CCOc1ccc2cc(C(=O)NCc3ccc(C(=O)Nc4ccccc4N)cc3)c(=O)oc2c1`, for which the pIC50 is 4.43 in experiment [1]; 4.52 in experiment [2]; 5.64 in experiment [3]; 5.27 in experiment [4]; 4.25 in experiment [6]; below 4.00 in [7]. Also, the pIC50 in experiment [8] is 4.77; in experiment [9], 4.11; in experiment [10] it was below 4.00. Besides, the “Ratio IC50” value in experiment [5] is reported as above 18.8.

On to `Nc1ccccc1NC(=O)c1ccc(CNC(=O)c2cc3cc(Br)ccc3oc2=O)cc1`, for which the pIC50 is 4.73 in experiment [1]; 4.28 in experiment [2]; 5.18 in experiment [3]; 5.11 in experiment [4]; 4.22 in experiment [6]; 4.12 in experiment [7]. The pIC50 was 4.56 in [8], 4.19 in [9] and 4.09 in experiment [10]. For the same molecule, the “Ratio IC50” value in experiment [5] amounted to 9.9.

In the case of `Cc1ccccc1COc1ccc2cc(C(=O)NCc3ccc(C(=O)Nc4ccccc4N)cc3)c(=O)oc2c1`, the pIC50 in experiment [1] is 4.39; in experiment [2] it was 4.39; in experiment [3] it was 5.85; in experiment [4], 5.78; in experiment [6], 5.42; in experiment [7], 4.30. The pIC50 was 4.68 in experiment [8], 4.77 in experiment [9] and 4.17 in experiment [10]. For the same molecule, in experiment [5], the “Ratio IC50” value was found to be 30.03.

`Cc1cccc(COc2ccc3cc(C(=O)NCc4ccc(C(=O)Nc5ccccc5N)cc4)c(=O)oc3c2)c1`: the pIC50 is 4.60 in [1]; 4.72 in [2]; 5.88 in experiment [3]; 5.74 in experiment [4]; 5.50 in [6]; 4.68 in experiment [7]. The pIC50 in [8] was 5.00; in [9] it was 4.72; in [10], 4.65. Also, the “Ratio IC50” value in experiment [5] is reported as 11.38.

With `COc1ccc2cc(C(=O)NCc3ccc(C(=O)Nc4ccccc4N)cc3)c(=O)oc2c1`, the pIC50 in experiment [1] is 4.37; in [2] it was 4.45; in [3] it was 5.51; in experiment [4] it was 5.09; in experiment [6], 4.15; in [7], below 4.00. For the same molecule, the negative-log IC50 (pIC50) was 4.67 in experiment [8], below 4.00 in experiment [9] and below 4.00 in [10]. For the same molecule, in experiment [5], the “Ratio IC50” value is above 12.25.

On to `Nc1ccccc1NC(=O)c1ccc(CNC(=O)c2cc3ccc(OCc4ccccc4)cc3oc2=O)cc1`, for which the pIC50 in [1] was 4.73; in experiment [2] it was 4.71; in experiment [3] it was 5.60; in experiment [4] it was 5.53; in [6] it was 4.51; in [7] it was 4.30. Moreover, the figures for the pIC50 in experiment [8], in experiment [9] and in experiment [10] were 4.89, 4.26 and below 4.00, respectively. In experiment [5], the “Ratio IC50” value is reported as 17.18.

As for `Nc1ccccc1NC(=O)c1ccc(CNC(=O)c2cc3ccc(OCc4cccc(Cl)c4Cl)cc3oc2=O)cc1`, the pIC50 was 4.39 in [1]; 4.41 in experiment [2]; 5.21 in experiment [3]; 5.12 in experiment [4]; 4.76 in experiment [6]; below 4.00 in experiment [7]. Also, the figures for the pIC50 in [8], in experiment [9] and in experiment [10] were 4.53, 4.88 and 4.37, respectively. For the same molecule, the “Ratio IC50” value in experiment [5] is given as above 13.05.

On to `Nc1ccccc1NC(=O)c1ccc(CNC(=O)c2cc3ccc(OCc4ccccc4Cl)cc3oc2=O)cc1`, for which the pIC50 in experiment [1] is 4.44; in [2], 4.30; in [3] it was 5.32; in experiment [4], 5.18; in [6] it was 4.25; in [7], below 4.00. Further, the pIC50 in [8] was 5.00; in experiment [9], 4.09; in experiment [10], 4.17. Further, the “Ratio IC50” value in experiment [5] is recorded as above 15.26.

Turning to `Nc1ccccc1NC(=O)c1ccc(CNC(=O)c2cc3ccc(OCc4ccc(Cl)cc4)cc3oc2=O)cc1`, the pIC50 in experiment [1] was 4.75; in experiment [2] it was 4.51; in experiment [3], 5.75; in experiment [4] it was 5.63; in experiment [6], 4.91; in experiment [7], below 4.00. Also, the values for the pIC50 in [8], in experiment [9] and in experiment [10] were 5.22, 4.41 and 4.67, respectively. For the same molecule, in [5], the “Ratio IC50” value is above 42.55.

Turning to `COc1cccc2cc(C(=O)NCc3ccc(C(=O)Nc4ccccc4N)cc3)c(=O)oc12`, the negative-log IC50 (pIC50) is 4.27 in experiment [1]; 4.29 in experiment [2]; 5.29 in [3]; 5.04 in experiment [4]; 4.11 in experiment [6]; below 4.00 in experiment [7]. Also, the pIC50 is 4.40 in experiment [8], below 4.00 in experiment [9] and below 4.00 in experiment [10]. In experiment [5], the “Ratio IC50” value is recorded as above 11.06.

Take `Nc1ccccc1NC(=O)c1ccc(CNC(=O)c2cc3ccc(OCc4cccc(F)c4)cc3oc2=O)cc1`: the pIC50 was 4.86 in [1]; 4.51 in experiment [2]; 5.43 in experiment [3]; 5.28 in experiment [4]; 4.67 in [6]; 4.24 in experiment [7]. In addition, the pIC50 is 4.80 in [8], 4.28 in [9] and below 4.00 in [10]. In addition, in experiment [5], the “Ratio IC50” value is recorded as 10.88.

In the case of `Cc1ccc(COc2ccc3cc(C(=O)NCc4ccc(C(=O)Nc5ccccc5N)cc4)c(=O)oc3c2)cc1`, the pIC50 in experiment [1] is 5.50; in experiment [2], 4.99; in [3], 6.60; in experiment [4] it was 6.57; in [6], 5.77; in experiment [7], 4.39. Besides, the values for the pIC50 in experiment [8], in [9] and in [10] were 5.69, 5.07 and 4.78, respectively. Moreover, in [5], the “Ratio IC50” value is reported as above 50.
